Source: PubChem BioAssay
A selection: hits, their analogues and other compounds. The true share with any hit is near 1.4%.
STAT3 act = IL-6 driven STAT3 reporter potentiators, primary screen, U3A cells, luciferase, luminescence, MLSCN library | activation (% of control), % at 5.6 µM | AID 871, 2007 | 190,000 tested, 0.91% active | IL-6 STAT3-luciferase reporter; 100% = signal with IL-6 EC80 alone;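 active means activation above the screen-wide mean of compound activation plus 3 SD, cut at about 130% in these data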;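 further: 0% = background luminescence of wells with medium and substrate only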
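Assay system – human STAT1-deficient U3A cells with stable STAT3-luciferase reporter · Also added – IL-6 (33 ng/mL) · Schedule – compound 1 h, then IL-6 6 h at 37 °C · Technique – reporter luminescence signal · Evaluation – % activation versus median of IL-6-stimulated wells · Benchmarks – IL-6-only wells as 100% reference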
STAT1 inh = STAT1 signaling inhibitors, primary screen, cell-based, HTS, luciferase reporter. NIH 3T3 STAT1-luciferase reporter, IFN-gamma, luminescence. inhibition, % at 5.5 µM. 200,000 tested, 0.35% active. AID 920, 2007;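 active means inhibition above a set limit, the mean inhibition across all tested compounds plus 3 SD, cut at about 34% in these data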;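 further: 0% = IFN-gamma with DMSO and 100% = IFN-gamma with 300 µM nifuroxazide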
PERK inhibitor = block of dimerizer-induced PERK translation repression, primary screen, PERK inhibitor project, CHO PERK-DD cells, SEAP luminescence, HTS; Eukaryotic translation initiation factor 2-alpha kinase 3 (Homo sapiens), Q9NZJ5; CHO PERK-DD fusion, SEAP luminescence translation reporter; inhibition, % at 5.6 µM; 220,000 tested, 0.17% active;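 active means inhibition above the mean inhibition of all tested compounds plus 3 SD, set separately per screening campaign, cut at about 2.9% in these data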;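 further: PERK kinase domain activated by AP20187 dimerizer at 100 nM; 0% = DMSO with dimerizer and 100% = rapamycin at 8.4 µM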
STAT3 inh-1 = IL-6 driven STAT3 reporter inhibitors, primary screen, U3A cells, luciferase, luminescence, MLSCN library | AID 862, 2007 | inhibition, % at 5.5 µM | 190,000 tested, 0.89% active | IL-6 STAT3-luciferase reporter; host cell line lacks STAT1;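 active means inhibition above the mean inhibition across all screened compounds plus 3 SD, cut at about 44% in these data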;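 further: 0% = DMSO only wells and 100% = 100 µM nifuroxazide control wells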
Platelet DG rel = inhibitors of platelet dense granule secretion, primary screen, cell-based, MLPCN, human platelets. human platelet-rich plasma, SFLLRN dense granule ATP release, luminescence. inhibition, %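 (compounds screened at 7.5 µM in platelet-rich plasma)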. 300,000 tested, 0.22% active. AID 1663, 2009;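 active means mean replicate score, as percent of positive control, at or above 50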
STAT3 inh-2 = STAT3 reporter inhibitors, retest of hits, confirmation, U3A cells, luciferase, luminescence; shares compounds with STAT3 inh-1; IL-6 STAT3 luciferase reporter; cell line lacks STAT1; inhibition, % at 5.7 µM; 1,200 tested, 45% active;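 active means inhibition above the hit cutoff computed for the primary STAT3 screen, cut at about 44% in these data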;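 further: 0% = IL-6 plus DMSO and 100% = IL-6 plus nifuroxazide control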
NFkB inh STAT3ct = NF-kB reporter inhibitors in human cells, confirmation, counter-screen for STAT3 inhibitor project, cell-based, HEK293T, luciferase, TNF-alpha stimulus; AID 1308, 2008; 1,200 tested, 36% active; TNF-alpha induced; inhibition, % at 5.7 µM; shares compounds with STAT3 inh-1;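 active means inhibition above the mean of solvent-only control wells plus 3 SD, cutoff set per campaign, cut at about 13% in these data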;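 further: 0% = TNF-alpha with DMSO and 100% = TNF-alpha with MG high control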
STAT1 inh 2 = STAT1 reporter inhibitors, IFN-gamma induced, confirmation, counter-screen for STAT3 inhibitor project, cell-based, NIH 3T3, luciferase luminescence; shares compounds with STAT3 inh-1; NIH 3T3 STAT1-luciferase reporter; inhibition, % at 5.7 µM; 1,200 tested, 27% active; AID 1317, 2008;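 active means inhibition above the mean plus 3 SD of solvent-only control wells, limit set per screening run, cut at about 16% in these data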;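 further: 0% = DMSO with IFN-gamma and 100% = nifuroxazide control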
An asterisk follows results filed as active.

How did COc1ccccc1C(=O)Nc1ccnn1C1CCN(CCCc2ccccc2)CC1 do in these assays?
Platelet DG rel: 8

Results for C/C(=N\N1C(=O)c2ccccc2NC1c1ccco1)c1ccccc1O (stereo not drawn) ?
STAT3 act: 65; STAT1 inh: -18; PERK inhibitor: 2; STAT3 inh-1: 46*; Platelet DG rel: 1; STAT3 inh-2: 17; NFkB inh STAT3ct: -23; STAT1 inh 2: -99

What do the screens show for `Cc1ccc(S(=O)(=O)CC2CSc3nc4ccccc4n32)cc1` (stereo not drawn)?
STAT3 act: 32; STAT1 inh: 34; PERK inhibitor: -1; STAT3 inh-1: 88*; Platelet DG rel: 4; STAT3 inh-2: 84*; NFkB inh STAT3ct: 34*; STAT1 inh 2: 32*

Results for CCOc1ccc(-c2nnc(SCC(=O)Nc3cc(C)on3)o2)cc1 ?
STAT3 act: 62; STAT1 inh: -3; PERK inhibitor: 1; STAT3 inh-1: 49*; Platelet DG rel: 11; STAT3 inh-2: 42; NFkB inh STAT3ct: 16*; STAT1 inh 2: 14

How did Cc1cc(C(=O)N/N=C/c2cc(Cl)cc([N+](=O)[O-])c2O)n[nH]1 do in these assays?
PERK inhibitor: 1; Platelet DG rel: 7

Results for CCOc1ccc(OCc2cccc(C(=O)N3CCCC3)c2)cc1 ?
STAT3 act: 57; STAT1 inh: 42*; PERK inhibitor: -1; STAT3 inh-1: 53*; Platelet DG rel: 2; STAT3 inh-2: 17; NFkB inh STAT3ct: 17*; STAT1 inh 2: 5

Results for O=C(Nc1ncc2c(n1)-c1ccccc1CC2)C1CC1 ?
STAT3 act: 66; STAT1 inh: 1; PERK inhibitor: 0; STAT3 inh-1: 45*; Platelet DG rel: 2; STAT3 inh-2: 26; NFkB inh STAT3ct: 2; STAT1 inh 2: -2

How did Cc1cc(NC(=O)COC(=O)C2CC(=O)N(c3cccc(C)c3C)C2)no1 (stereo not drawn) do in these assays?
Platelet DG rel: -1

What do the screens show for `Oc1ccccc1-c1cc(-c2ccc3c(c2)OCCO3)n[nH]1`?
STAT3 act: 57; STAT1 inh: -14; PERK inhibitor: 0; STAT3 inh-1: 55*; Platelet DG rel: 37; STAT3 inh-2: 21; NFkB inh STAT3ct: -44; STAT1 inh 2: -29

Results for CCOC(=O)C1=C(Cc2ccc(OC)cc2)C(=O)c2ccccc2C1=O ?
STAT3 act: 66; STAT1 inh: 1; PERK inhibitor: 0; STAT3 inh-1: 43

Results for O=C(CSc1ccc(-c2ccco2)nn1)Nc1ccccc1F ?
Platelet DG rel: -7

How did COc1cc(/C=N/Nc2snc(SC)c2C#N)cc(OC)c1OC do in these assays?
STAT3 act: 51; STAT1 inh: 8; PERK inhibitor: -1; STAT3 inh-1: 59*; Platelet DG rel: -21; STAT3 inh-2: 41; NFkB inh STAT3ct: 4; STAT1 inh 2: -7

What do the screens show for `COc1cccc(CN2CCN(CC#Cc3ccccc3)CC2CCO)c1` (stereo not drawn)?
Platelet DG rel: 4

How did Cc1ccc2c(c1)C(N1CCCC1=O)CC(c1ccco1)N2 (stereo not drawn) do in these assays?
STAT3 act: 43; STAT1 inh: 18; PERK inhibitor: 0; STAT3 inh-1: 70*; Platelet DG rel: 14; STAT3 inh-2: 38; NFkB inh STAT3ct: -2; STAT1 inh 2: -41

Results for CSc1ccc(S(=O)(=O)Nc2c(C)n(C)n(-c3ccccc3)c2=O)cc1 ?
Platelet DG rel: -6

What do the screens show for `O=C(Nc1ccc(N2CCOCC2)nc1)c1ccc(C(F)(F)F)cc1`?
STAT3 act: 51; STAT1 inh: -2; PERK inhibitor: 0; STAT3 inh-1: 61*; STAT3 inh-2: 59*; NFkB inh STAT3ct: 4; STAT1 inh 2: -2

How did CCOC(=O)C1CCN(Cc2ccccn2)CC1 do in these assays?
Platelet DG rel: -11

What do the screens show for `O=C1c2ccccc2C(=O)N1OCc1cccc(Cl)c1`?
STAT3 act: 91; STAT1 inh: -1; PERK inhibitor: 0; STAT3 inh-1: 16; Platelet DG rel: -1

What do the screens show for `CN(C)c1ccc(N/C=C/C(=O)c2ccco2)cc1`?
STAT3 act: 53; STAT1 inh: 31; PERK inhibitor: 0; STAT3 inh-1: 60*; Platelet DG rel: 68*; STAT3 inh-2: 25; NFkB inh STAT3ct: 25*; STAT1 inh 2: -22

Results for CC1CC(CC(C)C(=O)NC(=S)Nc2ccc(S(N)(=O)=O)cc2)C(=O)O1 (stereo not drawn) ?
STAT3 act: 98; STAT1 inh: -1; PERK inhibitor: 0; STAT3 inh-1: 7; Platelet DG rel: 6

How did COc1ccc(Cc2noc(CN3CCC(c4ccncc4)CC3)n2)cc1OC do in these assays?
STAT3 act: 53; STAT1 inh: 21; PERK inhibitor: 2; STAT3 inh-1: 60*; Platelet DG rel: -21; STAT3 inh-2: 30; NFkB inh STAT3ct: 14*; STAT1 inh 2: 5

Results for Cc1ccnc(NC(=O)COc2ccccc2[N+](=O)[O-])c1 ?
STAT3 act: 64; STAT1 inh: -12; PERK inhibitor: 0; STAT3 inh-1: 48*; STAT3 inh-2: 17; NFkB inh STAT3ct: -30; STAT1 inh 2: -101

What do the screens show for `Oc1ccc(-c2cn3cc(C(F)(F)F)ccc3n2)cc1`?
STAT3 act: 29; STAT1 inh: 2; PERK inhibitor: -1; STAT3 inh-1: 83*; Platelet DG rel: 36; STAT3 inh-2: 80*; NFkB inh STAT3ct: 39*; STAT1 inh 2: 18*

What do the screens show for `CC(=O)Oc1ccccc1/C=C/c1nc2ccccc2c(=O)o1`?
Platelet DG rel: 3
